# The list is not random: actives were taken first. Their share in the collection is about 3.5%.
# MrgX1 antagonist – antagonists of human MrgX1 receptor, primary screen, HEK293 cells, Fluo-4 calcium flux. Mas-related G-protein coupled receptor member X1 (Homo sapiens), Q96LB2. BAM8-22 antagonism; hits give low values. B-score at 10 µM. hit rate 1.3% among 310,000;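 active means calcium-response B-score plate-corrected more than 3 library SD below zero, starting fluorescence within 5 deviations, no agonist response on first addition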;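 further: peak minus trough fluorescence over baseline after final BAM8-22 challenge near maximal dose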
# MrgX1 ag – agonists of human MrgX1 receptor, primary screen, HEK293 cells, Fluo-4 calcium flux. Mas-related G-protein coupled receptor member X1 (Homo sapiens), Q96LB2. Fluo-4 calcium fluorescence, agonist mode; hits give high values. B-score at 10 µM. hit rate 0.44% among 310,000. AID 588627, 2011;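 active means calcium response B-score plate-corrected fluorescence ratio at least 3 library SD, with starting fluorescence B-score inside 5 SD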
#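 Test system: HEK293 cells stably expressing human MrgX1 receptor; amount: 15,000 cells per well; doses: compound delivered in addition one of three; times: overnight plating before 1 h dye loading; detection: Fluo-4 NW calcium-flux fluorescence, kinetic read; read-out basis: B-scored fluorescence response ratio; controls: positive and negative controls per plate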
# MrgX1 PAM – positive allosteric modulators of MrgX1, primary screen, HEK293 cells, Fluo-4 calcium flux | B-score at 10 µM | FDSS; hits give high values | AID 588675, 2011 | Mas-related G-protein coupled receptor member X1 (Homo sapiens), Q96LB2 | hit rate 0.63% among 310,000;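 active means plate-corrected calcium response at least 3 library SD above typical, normal starting fluorescence, not activating the receptor alone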;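 further: compound read alongside a low EC10 to EC30 dose of BAM8-22 agonist; peak minus trough fluorescence over baseline measured at the second addition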
# RGS4 pot – RGS4 potentiators or activators, primary screen, cell-based, HEK293 M3R inducible RGS4, calcium flux. carbachol calcium flux Fluo4; hits give low values. B-score at 10 µM. hit rate 0.92% among 310,000. AID 463111, 2010;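 active means B-score of the integrated calcium signal more than 4 SD below the library mean, with starting fluorescence not abnormally high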;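 further: negative B-score means reduced calcium response which marks RGS4 activation or potentiation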
#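 Also added: carbachol at ECmax as muscarinic agonist stimulus; Assay system: HEK293 cells with stable M3R and inducible RGS4; Timing: overnight RGS4 induction, 30 min dye load 37 °C, 20 min compound RT; Measured by: Fluo4-AM (2 µM) calcium-flux fluorescence, kinetic read.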
# RGS4 block – RGS4 inhibitors, primary screen, cell-based, HEK293 M3R inducible RGS4, calcium flux; Fluo-4 calcium flux; hits give high values; triggered by carbachol at its EC20; hit rate 0.45% among 310,000; B-score at 10 µM; AID 463165, 2010;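 active means B-score, a plate-corrected calcium signal, over three deviations above library mean, with baseline fluorescence within five deviations of library mean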;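 further: RGS4 expression induced by doxycycline in cells with stable M3 receptor; B-score is computed from the integrated fluorescence ratio over baseline after carbachol; higher B-score means a larger calcium signal and so more RGS4 inhibition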
# Target sequence (P49798 whole entry, looked up): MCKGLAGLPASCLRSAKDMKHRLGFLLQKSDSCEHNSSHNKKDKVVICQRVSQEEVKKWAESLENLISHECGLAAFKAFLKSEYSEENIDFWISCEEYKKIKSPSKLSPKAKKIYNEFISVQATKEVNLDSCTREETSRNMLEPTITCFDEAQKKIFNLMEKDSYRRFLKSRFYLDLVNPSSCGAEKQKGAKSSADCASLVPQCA
# Active calls of the source: *; i = inactive; . = no result given.
SMILES,MrgX1 antagonist,MrgX1 ag,MrgX1 PAM,RGS4 pot,RGS4 block
O=C(CCN1CCCCCC1)c1ccccc1,i,31*,i,.,.
COc1ccc(-c2csc(NC(=O)C3=NN(c4ccccc4)C(=O)CC3)n2)cc1,i,i,i,i,i
C[n+]1ccccc1/C=C/c1ccc([N+](=O)[O-])cc1,i,i,i,i,i
CC1=[N+](C)N(c2ccccc2)C(=O)C1N=Cc1ccccc1Cl (centres undefined),i,i,i,i,i
CCC(C)(C(=O)NC1CCCCC1)N(Cc1ccco1)C(=O)Cc1cccs1 (centres undefined),i,i,i,i,i
CC(/C=N/n1c(-c2ccncc2)n[nH]c1=S)=C\c1ccco1,i,i,i,i,i
COc1cc(NC2c3ncccc3C(=O)N2Cc2ccco2)cc(OC)c1OC (centres undefined),i,i,i,i,i
O=C1c2cccc3cc([N+](=O)[O-])cc(c23)C(=O)N1CCN1CCCC1,.,.,.,i,i
N#C/C(=C\c1ccccn1)c1nc2ccccc2s1,-7.2*,i,i,i,i
CCOC(=O)c1sc2nc(CSc3ccccc3)nc(N3CCC(C(N)=O)CC3)c2c1C,i,i,i,i,i
CCOc1cc(C(=O)NCc2ccccc2)ccc1OCC(=O)N1CCOCC1,i,i,i,i,i
COc1ccccc1C1=NOC(C)(c2sc(-c3ccc(Cl)cc3)nc2C)C1 (centres undefined),i,i,i,i,i
COc1ccccc1-n1c2c(cc(C(=O)N3CCC(C)CC3)c1=O)C(=O)CC(C)(C)C2,i,i,8.6*,i,i
Cc1ccc(-n2nc3c(=O)n(C(C)C(=O)NCCCc4ccccc4)nc(C)c3c2C)cc1 (centres undefined),-4.5*,i,i,i,i
CCN1CCN(Cc2ccc(NC(=O)c3ccc(C)c(NC(=O)C(=O)c4c[nH]c5ccccc45)c3)cc2C(F)(F)F)CC1,i,i,i,-8.8*,i
CCN(CC(=O)NCc1cccs1)C(=O)C1CC(=O)N(c2ccc(OC)cc2OC)C1 (centres undefined),-4.8*,i,i,i,i
CCOC(=O)C(=Cc1ccc(F)cc1)C(=O)OCC,i,i,7.5*,i,i
c1coc(C2Nc3cccc4cccc(c34)N2)c1,i,i,i,i,7.2*
O=C(Oc1cccc2cccnc12)c1cccc(N2C(=O)C3C4CCC(C4)C3C2=O)c1 (centres undefined),i,i,i,i,6*
COC(=O)C1=C2SCC(=O)N2C(N)=C(C#N)C1,i,i,i,i,i
Cc1nn(Cc2ccccc2Cl)c(C)c1NC(=O)/C=C/c1cnn(C)c1,-4.6*,i,i,i,i
COc1ccc(NC(=O)COC(=O)c2ccc(O)cc2)c([N+](=O)[O-])c1,-5.5*,i,i,i,i
COc1ccccc1/C=N/NC(=O)NC12CC3CC(CC(C3)C1)C2,i,i,i,i,i
CCOC(=O)C1CCCN(CCC(=O)Nc2ccccc2C)C1 (centres undefined),i,i,i,i,i
Cc1ccc(-c2csc(N/N=C/C=C/c3ccccc3)n2)cc1,-5.4*,i,i,i,i
CC(C)NC[C@@H](O)c1ccc(O)c(O)c1,i,32*,i,i,i
COC(=O)c1ccc(/C=C2\CCn3c2nc2cc(C(=O)O)ccc2c3=O)cc1,i,i,i,i,i
c1ccc(Oc2cccc(Oc3ccccc3)n2)cc1,i,i,i,i,i
COc1cccc(N(CC(=O)NCCSCc2ccco2)S(=O)(=O)c2ccccc2)c1,i,i,7.2*,i,i
Cc1ccc(S(=O)(=O)Nc2ccc(Cl)cc2)cc1NC(=O)c1cc2c(s1)CCCC2,i,i,i,i,i

# Assay outcomes as filed in PubChem.
